Measured values as given in PMC11872064 (Drug Design, Development and Therapy, 2025).

Key:
hOAT3 = molecular target: T1, hOAT3 (Homo sapiens, UniProt Q8TCC7); test: hOAT3 expressing oocytes, [14C]UA uptake inhibition; type: cell-based; conditions: inhibitor injected inside the oocyte
T1 sequence (Q8TCC7 1-542): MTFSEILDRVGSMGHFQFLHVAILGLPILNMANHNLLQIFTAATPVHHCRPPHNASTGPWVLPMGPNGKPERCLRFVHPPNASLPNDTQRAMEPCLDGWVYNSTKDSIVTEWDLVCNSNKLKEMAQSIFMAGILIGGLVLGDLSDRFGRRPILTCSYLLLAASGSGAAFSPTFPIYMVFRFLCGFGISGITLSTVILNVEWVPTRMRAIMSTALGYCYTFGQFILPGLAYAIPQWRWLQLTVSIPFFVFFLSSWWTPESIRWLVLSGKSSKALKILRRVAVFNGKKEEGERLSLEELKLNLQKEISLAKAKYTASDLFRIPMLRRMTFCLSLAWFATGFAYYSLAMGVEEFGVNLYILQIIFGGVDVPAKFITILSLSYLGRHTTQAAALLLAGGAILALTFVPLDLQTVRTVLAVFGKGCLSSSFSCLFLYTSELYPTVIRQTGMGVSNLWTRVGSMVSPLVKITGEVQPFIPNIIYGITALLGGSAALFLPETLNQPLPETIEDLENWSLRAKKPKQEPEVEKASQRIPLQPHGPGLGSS

hNPT4 = molecular target: T2, hNPT4 (Homo sapiens, UniProt O00476); test: hNPT4 expressing oocytes, [14C]UA uptake inhibition; type: cell-based; conditions: for [14C]UA uptake inhibition via hNPT4, inhibitor outside: inhibitor in uptake solution
T2 sequence (O00476 1-498 isoform O00476-2): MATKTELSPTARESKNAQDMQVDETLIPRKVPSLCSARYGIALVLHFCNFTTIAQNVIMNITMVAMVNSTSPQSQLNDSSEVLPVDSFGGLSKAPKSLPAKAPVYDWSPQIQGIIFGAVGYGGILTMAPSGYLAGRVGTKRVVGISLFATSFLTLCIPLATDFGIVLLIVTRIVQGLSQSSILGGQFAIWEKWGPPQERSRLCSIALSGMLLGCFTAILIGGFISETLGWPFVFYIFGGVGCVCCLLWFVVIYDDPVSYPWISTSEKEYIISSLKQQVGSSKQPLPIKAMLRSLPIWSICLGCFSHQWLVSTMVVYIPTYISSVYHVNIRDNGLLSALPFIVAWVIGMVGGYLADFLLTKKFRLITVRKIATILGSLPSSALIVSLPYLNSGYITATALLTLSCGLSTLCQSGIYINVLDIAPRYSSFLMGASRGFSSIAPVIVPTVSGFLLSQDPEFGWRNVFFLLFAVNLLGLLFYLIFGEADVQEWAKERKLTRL
Outline: (§1)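 Xenopus oocytes were injected with 25 ng cRNA for hNPT4 or hOAT10 and held 2–3 days at 18 ± 2 °C. [14C]uric acid uptake was measured at room temperature in ND96. Inhibitor was either added to the uptake solution (outside) or injected into the oocyte (46 nL, inside); injected oocytes were washed and then incubated 60 min with substrate. Uptake was stopped with ice-cold washes, oocytes were SDS-solubilised and counted by scintillation, and results are mean ± S.D.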

hURAT1 = molecular target: T3, hURAT1 (Homo sapiens, UniProt Q96S37); test: hURAT1 expressing oocytes, [14C]UA uptake inhibition; type: cell-based
T3 sequence (Q96S37 1-553): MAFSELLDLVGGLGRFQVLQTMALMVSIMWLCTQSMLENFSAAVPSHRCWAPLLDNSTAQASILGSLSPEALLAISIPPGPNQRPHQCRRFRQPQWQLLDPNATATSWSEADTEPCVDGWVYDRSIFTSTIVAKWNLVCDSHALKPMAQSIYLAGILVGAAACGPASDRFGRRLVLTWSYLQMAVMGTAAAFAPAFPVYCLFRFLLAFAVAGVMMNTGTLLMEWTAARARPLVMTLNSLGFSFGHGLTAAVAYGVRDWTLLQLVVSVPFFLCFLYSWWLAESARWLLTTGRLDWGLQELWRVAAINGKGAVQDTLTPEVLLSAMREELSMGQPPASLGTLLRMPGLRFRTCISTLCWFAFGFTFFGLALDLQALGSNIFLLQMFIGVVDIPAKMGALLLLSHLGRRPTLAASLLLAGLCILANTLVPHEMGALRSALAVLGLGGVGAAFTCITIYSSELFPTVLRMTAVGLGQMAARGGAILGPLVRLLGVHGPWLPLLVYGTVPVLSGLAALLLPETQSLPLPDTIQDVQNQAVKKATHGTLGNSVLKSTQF

hOAT1 = molecular target: T4, hOAT1 (Homo sapiens, UniProt Q4U2R8); test: hOAT1 expressing oocytes, [14C]UA uptake inhibition; type: cell-based; conditions: inhibitor injected inside the oocyte
T4 sequence (Q4U2R8 1-563): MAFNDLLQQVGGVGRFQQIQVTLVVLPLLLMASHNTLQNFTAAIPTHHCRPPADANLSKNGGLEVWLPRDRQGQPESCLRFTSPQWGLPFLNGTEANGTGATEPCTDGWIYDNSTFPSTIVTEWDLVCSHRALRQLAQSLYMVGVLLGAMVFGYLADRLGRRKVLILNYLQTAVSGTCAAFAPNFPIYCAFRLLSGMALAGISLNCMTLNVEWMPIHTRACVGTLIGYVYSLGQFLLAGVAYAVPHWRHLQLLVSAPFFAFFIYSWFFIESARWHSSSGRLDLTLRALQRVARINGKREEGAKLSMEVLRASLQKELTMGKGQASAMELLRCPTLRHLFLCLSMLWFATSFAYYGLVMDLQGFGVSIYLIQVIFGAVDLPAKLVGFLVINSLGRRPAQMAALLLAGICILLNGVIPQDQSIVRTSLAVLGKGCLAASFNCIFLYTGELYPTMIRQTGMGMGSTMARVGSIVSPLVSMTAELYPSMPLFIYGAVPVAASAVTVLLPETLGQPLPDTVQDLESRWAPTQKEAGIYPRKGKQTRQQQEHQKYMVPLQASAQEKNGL

hOAT10 = hOAT10 (Homo sapiens, UniProt Q9Y226); test: hOAT10 expressing oocytes, [14C]UA uptake inhibition; type: cell-based; conditions: for [14C]UA uptake inhibition via hOAT10, inhibitor inside: inhibitor injected inside the oocyte
Outline: as §1

[1] = Rat pharmacokinetic study; type: in vivo; conditions: male, Sprague-Dawley, whole blood
Outline: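 Adult male Sprague-Dawley rats (286 ± 12 g) were fasted 12–15 hr, n=5 per route. IV dosing was a bolus of about 300 µL over 30 sec into the orbital sinus under isoflurane, from aqueous 10% DMSO solution. Oral dosing was a CMC-formulated capsule, 19.6 mg/kg, followed by 500 µL water. Tail-vein blood was collected into K2EDTA from 0.083 to 24 hr (iv) or 0.5 to 30 hr (oral). Test compound was extracted with internal standard and quantified by LC/MS-MS (ESI−) against blood standard curves; LOQ 1.08 ng/mL.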

OATP-1B1 = molecular target: T5, OATP-1B1 (Homo sapiens, UniProt Q9Y6L6); test: OATP-1B1 expressing oocytes, [3H]estrone sulfate uptake inhibition; type: cell-based; conditions: OATP-1B1 IC50, substrate [3H]estrone sulfate, value in nM
T5 sequence (Q9Y6L6 1-691): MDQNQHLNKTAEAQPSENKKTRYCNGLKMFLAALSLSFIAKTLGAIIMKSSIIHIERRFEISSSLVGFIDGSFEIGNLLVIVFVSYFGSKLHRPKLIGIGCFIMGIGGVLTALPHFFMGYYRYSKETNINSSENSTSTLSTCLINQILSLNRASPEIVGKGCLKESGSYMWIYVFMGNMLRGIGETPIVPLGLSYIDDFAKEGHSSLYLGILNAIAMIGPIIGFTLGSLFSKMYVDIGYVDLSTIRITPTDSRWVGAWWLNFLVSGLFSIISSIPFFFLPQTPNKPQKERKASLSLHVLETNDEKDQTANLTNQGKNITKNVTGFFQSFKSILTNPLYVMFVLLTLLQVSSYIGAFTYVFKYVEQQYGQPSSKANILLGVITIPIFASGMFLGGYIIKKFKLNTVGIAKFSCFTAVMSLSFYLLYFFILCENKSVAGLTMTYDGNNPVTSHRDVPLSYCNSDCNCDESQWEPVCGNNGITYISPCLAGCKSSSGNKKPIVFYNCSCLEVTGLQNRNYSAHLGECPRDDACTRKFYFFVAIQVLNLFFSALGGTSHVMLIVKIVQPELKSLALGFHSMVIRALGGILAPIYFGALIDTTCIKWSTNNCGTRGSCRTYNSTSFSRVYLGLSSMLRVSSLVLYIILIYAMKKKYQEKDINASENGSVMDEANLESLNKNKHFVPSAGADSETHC
Outline: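 Xenopus laevis oocytes were defolliculated with collagenase, and stage IV–V oocytes were injected with 25 ng capped cRNA. They were kept 2–3 days at 18 ± 2 °C in ND96, pH 7.4. Uptake ran at room temperature in ND96 with test compound, using [3H]estrone sulfate for OATP1B1 and 2B1 and [3H]estradiol-17β-glucuronide for OATP1B3. Oocytes were washed in ice-cold ND96, solubilised in 5% SDS and counted by scintillation, with control-oocyte uptake subtracted.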

Chain of hOAT10 (Q9Y226 whole entry): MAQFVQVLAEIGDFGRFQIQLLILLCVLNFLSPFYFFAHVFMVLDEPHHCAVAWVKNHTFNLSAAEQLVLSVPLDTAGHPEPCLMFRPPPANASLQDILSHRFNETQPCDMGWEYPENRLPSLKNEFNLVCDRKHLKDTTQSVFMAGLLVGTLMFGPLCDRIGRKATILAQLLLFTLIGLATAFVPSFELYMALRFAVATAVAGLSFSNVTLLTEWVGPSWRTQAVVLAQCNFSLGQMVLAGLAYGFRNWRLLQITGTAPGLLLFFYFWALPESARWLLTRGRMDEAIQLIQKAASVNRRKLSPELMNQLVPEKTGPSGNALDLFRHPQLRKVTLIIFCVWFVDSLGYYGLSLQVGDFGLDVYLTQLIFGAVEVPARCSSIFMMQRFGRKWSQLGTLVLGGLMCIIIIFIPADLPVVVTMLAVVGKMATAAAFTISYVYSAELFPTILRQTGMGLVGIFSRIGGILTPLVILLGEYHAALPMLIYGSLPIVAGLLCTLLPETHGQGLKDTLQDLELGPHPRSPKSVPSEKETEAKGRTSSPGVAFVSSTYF

[14C]UA uptake inhibition via hOAT3, inhibitor inside (hOAT3)	[14C]UA uptake inhibition via hNPT4, inhibitor outside (hNPT4)	[14C]UA uptake inhibition via hNPT4, inhibitor inside (hNPT4; inhibitor injected inside the oocyte)	Effect on Vmax for [14C]UA uptake (hURAT1; 0.1 µM benzbromarone, 0.3 µM 6-hydroxy benzbromarone in uptake solution)	[14C]UA uptake inhibition via hURAT1, inhibitor inside (hURAT1; inhibitor injected inside the oocyte, [14C]UA 10 µM)	[14C]UA uptake inhibition via hOAT1, inhibitor inside (hOAT1)	14C-uric acid transport via hOAT10, inhibitor outside (hOAT10; inhibitor in incubation media)	[14C]UA uptake inhibition via hOAT10, inhibitor outside (hOAT10; inhibitor in uptake solution)	[14C]UA uptake inhibition via hOAT10, inhibitor inside (hOAT10)	AUC(0-t) ([1]; iv, 0.43 mg/kg) [ng·h/mL]	half-life ([1]; iv, 0.43 mg/kg, T1/2, rat, iv orbital sinus dosing 0.43 mg/Kg) [h]	AUC(0-t) ([1]; po, 19.6 mg/kg) [ng·h/mL]	Cmax ([1]; po, 19.6 mg/kg) [ng/mL]	Tmax ([1]; po, 19.6 mg/kg) [h]	IC50 (OATP-1B1) [nM]	SMILES	[14C]UA uptake inhibition via hOAT10, inhibitor inside (hOAT10; listed as benzbromarone)
profound inhibition	dose-dependent inhibition	moderate inhibition													CCCN(CCC)S(=O)(=O)c1ccc(C(=O)O)cc1 [Compound 1, probenecid]	
not readily inhibited	dose-dependent inhibition		reduced	did not produce a profound inhibition	not readily inhibited	roughly 50 % of control	dose-dependent effect	did not display this effect							CCc1oc2ccccc2c1C(=O)c1cc(Br)c(O)c(Br)c1 [Compound 2, benzbromarone]	did not produce a statistically different uptake as compared to control
									2090 ± 119	~3	60600 ± 7900	6460 to 6470	2 to 3	739	CCc1oc2cc(F)ccc2c1C(=O)c1cc(Br)c(O)c(Br)c1 [Compound 5, (3,5-dibromo-4-hydroxyphenyl)(2-ethyl-6-fluorobenzofuran-3-yl)methanone]	
